Activity calls are given as the source filed them. The rule behind the calls is not given here.
What was measured:
[1] = target: Aryl hydrocarbon receptor nuclear translocator (Homo sapiens) (UniProt P27540); assay: Inhibition of hypoxia-induced HIF1beta activation in human T47D cells at 10 uM after 4 hrs by Western blotting; assay type: cell-based
Procedure, shortened: (§1)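 T47D cells exposed to compound 30 min, then hypoxia (1% O2/94% N2/5% CO2) 4 h. Nuclear extracts prepared; HIF-1α probed by Western blot with monoclonal antibody, membrane stripped and reprobed for HIF-1β with monoclonal anti-HIF-1β antibody.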

[2] = target: Aryl hydrocarbon receptor nuclear translocator (Homo sapiens) (UniProt P27540); assay: Inhibition of hypoxia-induced HIF1beta activation in human T47D cells at 0.3 uM after 4 hrs by Western blotting; assay type: cell-based; procedure, shortened: as §1
T47D [3] = assay: Inhibition of hypoxia-induced secreted VEGF expression in human T47D cells at 1 uM after 16 by ELISA; assay type: functional, cell-based
Procedure, shortened: (§2)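 T47D cells given compound before hypoxia (1% O2, 16 h). Secreted VEGF protein in conditioned media measured by modified human VEGF ELISA and compared with normoxic control level.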

[4] = target: T1, Hypoxia inducible factors; HIF-1-alpha, HIF-2-alpha (Homo sapiens, UniProt Q16665+Q99814); assay: Inhibition of hypoxia-induced HIF1 activation in human T47D cells upto 10 uM by luciferase reporter gene assay; assay type: cell-based
Procedure, shortened: (§3)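 T47D cells transiently co-transfected with pTK-HRE3-luc and pRL-TK control, preincubated with compounds 30 min at 37 °C, then hypoxia (1% O2/94% N2/5% CO2) 16 h. Firefly luciferase activity normalized to Renilla, expressed as % inhibition versus induced control. Representative experiment, quadruplicate.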

T47D [5] = assay: Inhibition of hypoxia-induced secreted VEGF expression in human T47D cells at 0.3 uM after 16 by ELISA; assay type: functional, cell-based; procedure, shortened: as §2
[6] = target: T1, Hypoxia inducible factors; HIF-1-alpha, HIF-2-alpha; assay: Inhibition of hypoxia-induced HIF1 activation in human T47D cells upto 30 uM after 16 hrs by luciferase reporter gene assay; assay type: cell-based; procedure, shortened: as §3
[7] = target: T1, Hypoxia inducible factors; HIF-1-alpha, HIF-2-alpha; assay: Inhibition of hypoxia-induced HIF1 activation in human HeLa cells by luciferase reporter gene assay; assay type: cell-based
T47D [8] = assay: Inhibition of hypoxia-induced VEGF expression in human T47D cells at 10 uM after 16 hrs by ELISA; assay type: cell-based
Procedure, shortened: (§4)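 T47D cells given compound for 30 min before hypoxia (1% O2) for 16 h. VEGF protein in cell lysates measured by ELISA, normalized to cellular protein. Representative experiment in triplicate; significance p < 0.05 versus untreated control.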

[9] = Inhibition of luciferase expression in TNT T7 coupled reticulocyte lysate system at 10 uM; assay type: functional
Procedure, shortened: (§5)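 Cell-free luciferase expression from Luciferase T7 Control DNA using TNT T7 coupled reticulocyte lysate transcription/translation. Compounds present during reaction; luciferase activity expressed as percentage of untreated control.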

T47D [10] = assay: Inhibition of hypoxia-induced secreted VEGF expression in human T47D cells at 10 uM after 16 by ELISA relative to normoxic control; assay type: functional; procedure, shortened: as §2
[11] = Inhibition of luciferase expression in TNT T7 coupled reticulocyte lysate system at 0.3 uM; assay type: functional; procedure, shortened: as §5
T47D [12] = assay: Inhibition of hypoxia-induced VEGF expression in human T47D cells at 0.3 uM after 16 hrs by ELISA; assay type: cell-based; procedure, shortened: as §4
T47D [13] = assay: Inhibition of VEGF protein expression in human T47D cells at 0.3 uM; assay type: functional
Procedure, shortened: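 T47D breast carcinoma cells in DMEM/F12 with 10% FBS, 37 °C. Compound added 30 min before hypoxia (1% O2/94% N2/5% CO2, 16 h). Cell lysate VEGF measured by ELISA and normalised to cellular protein. Secreted VEGF in conditioned medium measured by modified ELISA. Compared with untreated control; one representative experiment in triplicate; significance p < 0.05.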

[14] = target: T1, Hypoxia inducible factors; HIF-1-alpha, HIF-2-alpha; assay: Inhibition of hypoxia-induced HIF1 activation in human T47D cells after 16 hrs by luciferase reporter gene assay; assay type: cell-based
T47D [15] = assay: Inhibition of hypoxia-induced VEGF expression in human T47D cells at 3 uM after 16 hrs by ELISA; assay type: cell-based; procedure, shortened: as §4
T47D [16] = assay: Inhibition of hypoxia-induced secreted VEGF expression in human T47D cells at 3 uM after 16 by ELISA relative to normoxic control; assay type: functional; procedure, shortened: as §2
T47D [17] = assay: Inhibition of hypoxia-induced VEGF expression in human T47D cells at 1 uM after 16 hrs by ELISA; assay type: cell-based; procedure, shortened: as §4

Chain of Aryl hydrocarbon receptor nuclear translocator (Homo sapiens) (P27540 whole entry): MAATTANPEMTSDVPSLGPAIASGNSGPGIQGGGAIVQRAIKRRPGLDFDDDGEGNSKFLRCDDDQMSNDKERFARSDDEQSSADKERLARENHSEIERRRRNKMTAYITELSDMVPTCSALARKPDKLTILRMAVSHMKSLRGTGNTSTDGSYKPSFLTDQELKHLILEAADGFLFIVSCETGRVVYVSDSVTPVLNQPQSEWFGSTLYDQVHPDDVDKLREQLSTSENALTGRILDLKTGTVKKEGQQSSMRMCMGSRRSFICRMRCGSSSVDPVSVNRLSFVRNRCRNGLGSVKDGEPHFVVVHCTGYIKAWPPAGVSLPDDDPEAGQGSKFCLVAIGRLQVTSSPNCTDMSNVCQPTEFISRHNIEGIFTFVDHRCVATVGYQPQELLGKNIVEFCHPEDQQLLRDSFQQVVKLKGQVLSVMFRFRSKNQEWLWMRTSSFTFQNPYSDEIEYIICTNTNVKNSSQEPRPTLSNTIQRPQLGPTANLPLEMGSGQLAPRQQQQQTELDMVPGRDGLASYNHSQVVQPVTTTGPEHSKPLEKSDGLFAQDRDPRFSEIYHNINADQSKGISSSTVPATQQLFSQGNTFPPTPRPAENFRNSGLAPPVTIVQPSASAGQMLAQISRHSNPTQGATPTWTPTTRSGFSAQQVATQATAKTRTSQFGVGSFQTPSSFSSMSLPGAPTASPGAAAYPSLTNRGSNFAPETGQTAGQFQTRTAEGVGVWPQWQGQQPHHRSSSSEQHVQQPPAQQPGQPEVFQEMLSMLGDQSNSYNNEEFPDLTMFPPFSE

SMILES	Activity [1]	Activity [2]	Activity (T47D [3])	Activity [4]	Activity (T47D [5])	Activity [6]	IC50 [7] [nM]	Activity (T47D [8])	Activity [9]	inhibition at 10 µM (T47D [10]) [%]	Activity [11]	inhibition (T47D [12]) [%]	Activity (T47D [13]) [pg/mL]	IC50 [14] [nM]	Activity (T47D [15])	inhibition at 3 µM (T47D [16]) [%]	inhibition (T47D [17]) [%]
CC[C@H]1CN2CCc3cc(OC)c(OC)cc3[C@@H]2C[C@@H]1C[C@@H]1NCCc2cc(O)c(O)cc21	inactive	inactive	Active	inactive	inactive	inactive	–	–	–	–	–	–	–	–	–	–	–
C[C@@H]1C[C@@H]([C@H](O)CC2CC(=O)NC(=O)C2)C(=O)[C@@H](C)C1 [CYCLOHEXIMIDE]	inactive	inactive	–	–	inactive	–	36	Active	Active	43	–	–	–	–	–	–	–
CC[C@H]1CN2CCc3cc(OC)c(OC)cc3[C@@H]2C[C@@H]1C[C@H]1NCCc2cc(OC)c(OC)cc21 [EMETINE]	inactive	inactive	–	–	Active	–	–	–	Active	–	inactive	69	58.8	–	–	–	–
CC[C@H]1CN2CCc3cc(OC)c(OC)cc3[C@@H]2C[C@@H]1C[C@@H]1NCCc2cc(O)c(OC)cc21 [ISOCEPHAELINE]	inactive	inactive	–	–	inactive	–	–	–	–	–	–	–	–	1100	Active	69	–
CC[C@H]1CN2CCc3cc(O)c(OC)cc3[C@@H]2C[C@@H]1C[C@@]1(O)NCCc2cc(O)c(OC)cc21 [KLUGINE]	inactive	inactive	Active	–	inactive	–	–	–	Active	–	inactive	–	–	200	–	–	56
